Reference: publication PMC4822987 (Acta crystallographica. Section F, Structural biology …, 2016)

Columns and labels:
human arginase II = settings: relative to ABH, ref Golebiowski et al., 2013; cited from earlier work
human arginase I = settings: relative to ABH, ref Van Zandt et al., 2013; cited from earlier work
[1] = target: Leishmania mexicana arginase (LmARG) (Leishmania mexicana, UniProt Q6TUJ5); assay: Inhibitory activity assay, colorimetric arginase activity; format: biochemical
Summary of the method: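 Recombinant LmARG (1 µM) started the reaction in 50 mM EPPS pH 8.0 with 100 µM MnCl2 and 30 mM L-arginine at 21°C. After 20 min it was stopped with H2SO4/H3PO4 acid plus α-isonitrosopropiophenone dye, then heated at 90°C for 1 h. Urea was read at 550 nm. Ki came from IC50 via Cheng–Prusoff, with Km from 0.5–150 mM arginine.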

S. mansoni arginase = settings: relative to ABH, ref Hai et al., 2014; cited from earlier work

| Structure (SMILES) | improved inhibitory potency in comparison with parent inhibitor ABH (human arginase II) [fold] | improved inhibitory potency (IC50) in comparison with parent inhibitor ABH (human arginase I) [fold] | IC50 [1] [nM] | Ki [1] [nM] | improved affinity in comparison with parent inhibitor ABH (S. mansoni arginase) [fold] |
| --- | --- | --- | --- | --- | --- |
| N[C@@](CCCCB(O)O)(C(=O)O)C1CCN(Cc2ccc(Cl)c(Cl)c2)CC1 (racemic) [ABHDP, (R)-2-amino-6-borono-2-[1-(3,4-dichlorobenzyl)piperidin-4-yl]hexanoic acid] | 7.4 | 7.4 | 1700 ± 400 | 1100 ± 300 | 2.4 |
| N[C@@H](CCCCB(O)O)C(=O)O [ABH, 2-(S)-amino-6-boronohexanoic acid, reference compound] |  |  | 1300 ± 200 | 900 ± 100 |  |
| N[C@](CCCCB(O)O)(CCN1CCCCC1)C(=O)O [ABHPE, (R)-2-amino-6-borono-2-[2-(piperidin-1-yl)ethyl]hexanoic acid] | 3.8 | 6.5 | 2100 ± 300 | 1400 ± 200 | 5.0 |
